# Measurements: ChEMBL document CHEMBL4346670, “Discovery of Novel Janus Kinase (JAK) and Histone Deacetylase (HDAC) Dual Inhibitors for the Treatment of Hematological Malignancies” (J Med Chem, 2019)
# What was measured:
# [1] = target: Calcium/calmodulin-dependent protein kinase type 1 (Homo sapiens) (UniProt Q14012); experiment: Inhibition of recombinant human CAMK1alpha at 20 nM using CREBtide as substrate measured after 30 mins by LANCE assay relative to control
# How it was run: (§1)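 Single-concentration screen within an 85-kinase panel run by a contract lab, with each compound tested at 20 nM and 200 nM. Human recombinant enzymes were used. Activity was quantified as phosphorylation of a peptide substrate read by LANCE time-resolved detection, and inhibition was expressed relative to control, using the same format as the JAK assay.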
# [2] = target: Cyclin-dependent kinase 6 (Homo sapiens) (UniProt Q00534); experiment: Inhibition of recombinant human CDK6 at 20 nM using Ulight-CFFKNIVTPRTPPPSQGK-amide as substrate measured after 60 mins by LANCE assay relative to control; how it was run: as §1
# [3] = target: Testis-specific serine/threonine-protein kinase 1 (Homo sapiens) (UniProt Q9BXA7); experiment: Inhibition of recombinant human TSSK1 at 20 nM using Ulight-RRRSLLE as substrate measured after 60 mins by LANCE method relative to control
# [4] = target: Serine/threonine-protein kinase DCLK1 (Homo sapiens) (UniProt O15075); experiment: Inhibition of recombinant human DCAMKL1 at 200 nM using CREBtide as substrate measured after 60 mins by LANCE method relative to control; how it was run: as §1
# [5] = organism: Homo sapiens; experiment: Inhibition of recombinant human PKA at 20 nM using Ulight-RRRSLLE peptide as substrate measured after 10 mins by LANCE assay relative to control
# [6] = Half life in rat liver microsomes at 1 uM in presence of NADPH cofactor for phase 1 metabolism and measured upto 60 mins by LC-MS/MS analysis; assay type: ADME, Microsome
# How it was run: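 Liver microsomes (rat or human) incubated with compound at 37 °C, with NADPH for phase I or UDPGA for phase II. Reactions stopped in acetonitrile at set time points, vortexed 5 min, stored at -80 °C. Parent remaining in supernatant measured by LC-MS/MS. t1/2 = -0.693/k, with k the slope of ln fraction remaining versus time.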
# [7] = target: Hepatocyte growth factor receptor (Homo sapiens) (UniProt P08581); experiment: Inhibition of recombinant human c-MET at 200 nM using Ulight-CAGAGAIETDKEYYTVKD as substrate measured after 60 mins by LANCE method relative to control
# [8] = target: cAMP-dependent protein kinase catalytic subunit PRKX (Homo sapiens) (UniProt P51817); experiment: Inhibition of recombinant human PRKX at 20 nM using Ulight-RRRSLLE as substrate measured after 30 mins by LANCE method relative to control
# [9] = target: Ribosomal protein S6 kinase alpha-4 (Homo sapiens) (UniProt O75676); experiment: Inhibition of recombinant human MSK2 at 20 nM using biotinyl-beta […] AAAARARTSSFAEPG after 15 mins by HTRF method relative to control
# [10] = target: Vascular endothelial growth factor receptor 1 (Homo sapiens) (UniProt P17948); experiment: Inhibition of recombinant human FLT1 at 200 nM using Ulight-TK peptide as substrate measured after 15 mins by LANCE method relative to control; how it was run: as §1
# [11] = target: Mitogen-activated protein kinase 8 (Homo sapiens) (UniProt P45983); experiment: Inhibition of recombinant human JNK1 at 200 nM using Ulight-CFFKNIVTPRTPPPSQGK-amide as substrate measured after 60 mins by LANCE method relative to control
# How it was run: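 Part of an 85-kinase selectivity panel run by a contract lab, with the test compound at 20 nM and at 200 nM. Each human recombinant kinase's phosphorylation of its peptide substrate was measured following the JAK assay method. Activity is given as percent inhibition.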
# Hepatocyte growth factor receptor (Homo sapiens), sequence (P08581 whole entry): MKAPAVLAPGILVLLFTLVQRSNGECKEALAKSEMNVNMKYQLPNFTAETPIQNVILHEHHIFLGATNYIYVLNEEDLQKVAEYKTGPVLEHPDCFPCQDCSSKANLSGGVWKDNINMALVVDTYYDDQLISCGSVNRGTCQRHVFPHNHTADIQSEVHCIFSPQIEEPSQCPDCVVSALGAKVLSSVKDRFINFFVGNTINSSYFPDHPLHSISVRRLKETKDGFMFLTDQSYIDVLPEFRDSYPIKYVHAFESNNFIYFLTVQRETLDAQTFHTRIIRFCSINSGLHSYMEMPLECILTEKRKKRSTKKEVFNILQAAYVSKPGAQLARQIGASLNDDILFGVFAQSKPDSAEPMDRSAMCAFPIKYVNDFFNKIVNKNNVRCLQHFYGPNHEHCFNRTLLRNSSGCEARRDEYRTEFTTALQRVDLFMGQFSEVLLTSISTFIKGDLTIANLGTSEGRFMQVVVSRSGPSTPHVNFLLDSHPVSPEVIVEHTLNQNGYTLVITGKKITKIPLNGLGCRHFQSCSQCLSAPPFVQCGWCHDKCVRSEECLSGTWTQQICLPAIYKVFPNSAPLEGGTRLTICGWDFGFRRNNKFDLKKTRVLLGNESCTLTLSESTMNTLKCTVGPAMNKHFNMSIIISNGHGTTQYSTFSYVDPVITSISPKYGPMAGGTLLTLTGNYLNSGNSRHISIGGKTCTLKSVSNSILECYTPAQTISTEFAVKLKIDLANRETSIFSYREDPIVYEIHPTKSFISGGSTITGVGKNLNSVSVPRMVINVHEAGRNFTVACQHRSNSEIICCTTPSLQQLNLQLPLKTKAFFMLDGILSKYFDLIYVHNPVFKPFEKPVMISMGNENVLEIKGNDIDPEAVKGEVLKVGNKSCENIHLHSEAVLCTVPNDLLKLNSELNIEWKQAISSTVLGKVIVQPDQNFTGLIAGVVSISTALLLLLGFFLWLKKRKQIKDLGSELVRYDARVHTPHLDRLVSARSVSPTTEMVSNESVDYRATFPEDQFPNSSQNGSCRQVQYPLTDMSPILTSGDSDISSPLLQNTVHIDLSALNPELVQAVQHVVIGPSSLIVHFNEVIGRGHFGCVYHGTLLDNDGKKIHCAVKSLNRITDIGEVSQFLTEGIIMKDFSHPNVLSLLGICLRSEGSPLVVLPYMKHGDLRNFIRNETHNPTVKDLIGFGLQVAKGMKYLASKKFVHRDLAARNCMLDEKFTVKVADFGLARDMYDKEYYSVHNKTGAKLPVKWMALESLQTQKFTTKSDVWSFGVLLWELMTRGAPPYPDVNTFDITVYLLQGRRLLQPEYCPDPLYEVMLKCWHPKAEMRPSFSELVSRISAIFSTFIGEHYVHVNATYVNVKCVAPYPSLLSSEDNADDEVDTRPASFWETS
# Calcium/calmodulin-dependent protein kinase type 1 (Homo sapiens), sequence (Q14012 whole entry, looked up): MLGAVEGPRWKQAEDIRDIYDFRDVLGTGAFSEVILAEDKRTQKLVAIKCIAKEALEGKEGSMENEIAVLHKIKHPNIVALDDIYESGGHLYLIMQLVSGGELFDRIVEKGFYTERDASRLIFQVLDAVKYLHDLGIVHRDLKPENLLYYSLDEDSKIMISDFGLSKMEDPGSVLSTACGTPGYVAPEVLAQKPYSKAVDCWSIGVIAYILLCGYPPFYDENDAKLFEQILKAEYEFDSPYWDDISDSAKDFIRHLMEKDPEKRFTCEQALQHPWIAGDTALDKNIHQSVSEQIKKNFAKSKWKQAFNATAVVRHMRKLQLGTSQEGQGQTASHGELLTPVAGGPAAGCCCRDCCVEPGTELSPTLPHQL
# Ribosomal protein S6 kinase alpha-4 (Homo sapiens), sequence (O75676 whole entry, looked up): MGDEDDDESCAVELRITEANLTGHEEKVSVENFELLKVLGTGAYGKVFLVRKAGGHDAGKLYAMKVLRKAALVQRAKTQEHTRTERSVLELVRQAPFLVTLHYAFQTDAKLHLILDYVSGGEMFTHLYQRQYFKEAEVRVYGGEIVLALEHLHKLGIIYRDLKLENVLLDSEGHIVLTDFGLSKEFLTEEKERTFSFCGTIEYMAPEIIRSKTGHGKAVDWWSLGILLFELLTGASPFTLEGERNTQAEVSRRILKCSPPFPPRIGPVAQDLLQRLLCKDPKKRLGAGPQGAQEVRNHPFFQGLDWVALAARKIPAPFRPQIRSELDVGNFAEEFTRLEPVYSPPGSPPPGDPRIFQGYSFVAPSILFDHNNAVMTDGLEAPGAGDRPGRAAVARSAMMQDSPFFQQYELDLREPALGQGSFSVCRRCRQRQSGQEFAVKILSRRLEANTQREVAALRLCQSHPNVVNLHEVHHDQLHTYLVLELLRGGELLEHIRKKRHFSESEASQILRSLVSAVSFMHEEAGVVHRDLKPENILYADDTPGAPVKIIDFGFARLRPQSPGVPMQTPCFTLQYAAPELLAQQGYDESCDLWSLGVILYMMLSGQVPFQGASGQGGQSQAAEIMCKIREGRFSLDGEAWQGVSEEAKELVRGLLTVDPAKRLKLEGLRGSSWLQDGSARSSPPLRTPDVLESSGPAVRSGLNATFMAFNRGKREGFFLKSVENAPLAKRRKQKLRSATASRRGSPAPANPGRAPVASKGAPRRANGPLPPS
# Cyclin-dependent kinase 6 (Homo sapiens), sequence (Q00534 whole entry): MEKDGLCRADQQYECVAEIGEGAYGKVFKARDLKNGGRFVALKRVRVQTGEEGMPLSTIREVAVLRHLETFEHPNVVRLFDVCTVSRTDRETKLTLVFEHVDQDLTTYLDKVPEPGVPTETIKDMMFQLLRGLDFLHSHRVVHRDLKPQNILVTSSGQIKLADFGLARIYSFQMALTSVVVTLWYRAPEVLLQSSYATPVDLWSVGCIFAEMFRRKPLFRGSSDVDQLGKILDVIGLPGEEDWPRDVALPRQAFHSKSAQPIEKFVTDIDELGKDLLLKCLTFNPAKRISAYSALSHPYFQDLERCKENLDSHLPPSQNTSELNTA
# Testis-specific serine/threonine-protein kinase 1 (Homo sapiens), sequence (Q9BXA7 whole entry): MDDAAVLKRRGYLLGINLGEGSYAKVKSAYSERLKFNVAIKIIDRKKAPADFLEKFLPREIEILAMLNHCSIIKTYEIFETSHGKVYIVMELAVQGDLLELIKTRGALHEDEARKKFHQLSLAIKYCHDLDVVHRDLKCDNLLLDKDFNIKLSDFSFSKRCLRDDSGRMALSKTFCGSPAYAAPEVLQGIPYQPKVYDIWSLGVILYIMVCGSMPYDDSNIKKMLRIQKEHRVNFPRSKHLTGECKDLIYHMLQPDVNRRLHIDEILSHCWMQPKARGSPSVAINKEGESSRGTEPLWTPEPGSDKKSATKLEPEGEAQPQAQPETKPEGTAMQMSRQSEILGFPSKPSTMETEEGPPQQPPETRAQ
# cAMP-dependent protein kinase catalytic subunit PRKX (Homo sapiens), sequence (P51817 whole entry): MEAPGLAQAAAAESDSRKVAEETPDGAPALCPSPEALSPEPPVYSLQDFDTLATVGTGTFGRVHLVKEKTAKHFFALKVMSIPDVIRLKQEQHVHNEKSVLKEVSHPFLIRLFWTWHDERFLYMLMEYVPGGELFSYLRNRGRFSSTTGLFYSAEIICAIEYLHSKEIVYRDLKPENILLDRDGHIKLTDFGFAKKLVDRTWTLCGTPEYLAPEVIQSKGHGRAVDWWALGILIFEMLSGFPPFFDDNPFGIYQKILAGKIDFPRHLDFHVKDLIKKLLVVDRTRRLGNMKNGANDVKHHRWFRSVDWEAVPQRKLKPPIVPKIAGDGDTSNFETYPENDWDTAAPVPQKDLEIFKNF
# Vascular endothelial growth factor receptor 1 (Homo sapiens), sequence (P17948 whole entry): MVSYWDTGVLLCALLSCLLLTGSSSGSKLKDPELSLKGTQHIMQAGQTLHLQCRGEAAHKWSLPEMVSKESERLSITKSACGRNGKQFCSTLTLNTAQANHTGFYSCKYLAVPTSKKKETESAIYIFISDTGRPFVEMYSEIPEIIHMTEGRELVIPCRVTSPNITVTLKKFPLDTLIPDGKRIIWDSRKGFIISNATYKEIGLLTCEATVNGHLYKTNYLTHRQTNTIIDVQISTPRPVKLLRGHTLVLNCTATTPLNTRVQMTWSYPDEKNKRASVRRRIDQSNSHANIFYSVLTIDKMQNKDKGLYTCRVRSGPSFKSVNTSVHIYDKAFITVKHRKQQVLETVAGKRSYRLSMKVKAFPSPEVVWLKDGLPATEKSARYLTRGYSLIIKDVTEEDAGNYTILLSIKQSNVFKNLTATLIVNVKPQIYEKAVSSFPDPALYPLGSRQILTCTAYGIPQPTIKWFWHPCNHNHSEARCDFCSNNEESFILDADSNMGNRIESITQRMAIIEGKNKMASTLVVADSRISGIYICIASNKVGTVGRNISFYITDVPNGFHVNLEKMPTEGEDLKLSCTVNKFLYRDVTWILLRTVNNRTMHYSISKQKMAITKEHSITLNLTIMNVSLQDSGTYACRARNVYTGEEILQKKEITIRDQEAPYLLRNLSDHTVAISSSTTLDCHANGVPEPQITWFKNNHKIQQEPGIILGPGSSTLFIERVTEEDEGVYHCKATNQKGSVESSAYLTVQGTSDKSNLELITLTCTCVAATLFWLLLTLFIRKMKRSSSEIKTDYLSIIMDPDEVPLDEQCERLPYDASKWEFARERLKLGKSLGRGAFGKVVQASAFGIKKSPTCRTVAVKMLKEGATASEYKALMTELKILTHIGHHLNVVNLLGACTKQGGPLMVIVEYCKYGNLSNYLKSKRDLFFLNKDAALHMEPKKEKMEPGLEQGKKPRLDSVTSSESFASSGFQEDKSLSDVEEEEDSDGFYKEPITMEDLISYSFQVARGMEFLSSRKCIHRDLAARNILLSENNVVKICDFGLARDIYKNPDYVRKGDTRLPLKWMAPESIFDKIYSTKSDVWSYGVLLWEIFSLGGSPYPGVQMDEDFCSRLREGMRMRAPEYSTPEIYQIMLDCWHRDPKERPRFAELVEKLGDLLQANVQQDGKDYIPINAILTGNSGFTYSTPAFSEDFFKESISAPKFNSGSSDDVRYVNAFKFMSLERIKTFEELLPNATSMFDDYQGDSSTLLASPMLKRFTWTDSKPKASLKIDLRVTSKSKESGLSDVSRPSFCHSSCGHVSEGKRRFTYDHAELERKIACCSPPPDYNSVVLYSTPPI
compound,measurement,setting,value
O=C(CCCCCn1cc(Nc2ncc(Cl)c(Nc3ccc(Cl)cc3)n2)cn1)NO,inhibition,[1],2%
same,inhibition,[2],10%
same,inhibition,[3],-3%
same,inhibition,[4],9%
same,inhibition,[5],-10%
same,half-life at 1 µM,[6],14.6 min
same,inhibition,[7],37%
same,inhibition,[8],-1%
same,inhibition,[9],-2%
same,inhibition,[10],61%
same,inhibition,[11],13%
